# Source: PubChem BioAssay (Broad Institute)
# The list is not random: actives were taken first. Their share in the collection is about 2.1%.
# ERp5 inh – ERp5 (human) disulfide isomerase inhibition. inhibition, % at 9.99 µM. AID 651711. ERp5 insulin aggregation, absorbance 650 nm, 90 min. 350,000 compounds, 0.05% hits;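 active means mean replicate inhibition above about 25%, with every replicate also reaching it, limit read from the data, passing the limit was not always enough; inconclusive means only one of those two criteria met; inactive means neither criterion met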
# PDI inh – blocks human protein disulfide isomerase activity. PDI insulin aggregation turbidity, A650, 90 min. 350,000 compounds, 0.052% hits. AID 588391. P07237. inhibition, % at 10 µM;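 active means mean inhibition across replicates of 30% or more, whatever share of single replicates reach that level; inconclusive means mean inhibition below 30% while every single replicate reaches 30%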
# Target sequence (P07237 whole entry, looked up): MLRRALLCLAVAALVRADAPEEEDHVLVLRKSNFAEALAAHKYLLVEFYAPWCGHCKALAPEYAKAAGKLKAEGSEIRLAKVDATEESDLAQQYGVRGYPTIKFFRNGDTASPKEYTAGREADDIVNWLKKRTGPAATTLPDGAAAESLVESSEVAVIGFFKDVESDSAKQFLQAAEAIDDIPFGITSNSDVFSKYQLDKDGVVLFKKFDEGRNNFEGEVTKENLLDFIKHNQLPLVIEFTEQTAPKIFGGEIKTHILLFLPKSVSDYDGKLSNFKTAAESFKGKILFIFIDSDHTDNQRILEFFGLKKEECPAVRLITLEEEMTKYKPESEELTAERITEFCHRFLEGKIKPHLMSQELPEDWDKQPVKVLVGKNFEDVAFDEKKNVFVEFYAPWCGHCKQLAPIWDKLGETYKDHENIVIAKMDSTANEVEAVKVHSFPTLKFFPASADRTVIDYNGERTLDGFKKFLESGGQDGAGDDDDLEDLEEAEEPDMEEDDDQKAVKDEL
# FN deposit inh – fibronectin deposition inhibition; AH1F fibroblasts, Alexa488-fibronectin deposition fluorescence, overnight; inhibition, % at 12.6 µM; 350,000 compounds, 0.086% hits; AID 743247;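 active means mean inhibition across replicates of 30% or more, regardless of how many single replicates reach that level; inconclusive means mean under 30% yet at least half of replicates reach 30%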;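 further: positive control wells lacked labelled fibronectin entirely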
#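 material = AH1F fibroblast monolayer depositing Alexa488-labelled fibronectin into matrix | amount = 10000 AH1F cells/well | buffer or medium = DMEM plus 2% serum, read in PBS | incubation = 1 h cell adhesion before compound, then overnight fibronectin incubation | detection = fluorescence at 485 nm excitation, 525 nm emission | evaluation = percent inhibition as loss of matrix-bound fibronectin fluorescence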
# FGF22 binding – binders of recombinant human FGF22 by thermal shift; Q9HCT0; SYPRO orange fluorescence; percent of sucrose octasulfate shift, DMSO zero; activity (Tm shift, normalised), % at 9.99 µM; 340,000 compounds, 1.5% hits; AID 651658;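 active means mean Tm shift, scaled 0 neutral to 100 positive control, at about 1.3% or above, every replicate too, limit read from the data; inconclusive means no clear call, values can overlap the other calls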
# Target sequence (Q9HCT0 whole entry, looked up): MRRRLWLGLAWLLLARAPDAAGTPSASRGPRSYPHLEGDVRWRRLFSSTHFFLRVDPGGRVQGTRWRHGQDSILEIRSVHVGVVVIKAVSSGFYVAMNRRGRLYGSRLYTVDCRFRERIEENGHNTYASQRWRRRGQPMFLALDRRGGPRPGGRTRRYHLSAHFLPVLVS
# ARNT TACC3 PPI – disrupts binding between human ARNT and TACC3; Q9Y6A5; inhibition, % at 9.99 µM; 390,000 compounds, 0.66% hits; AlphaScreen His-ARNT PAS-B/GST-TACC3 binding, luminescence; TACC3 fragment carries E629A point mutation;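 active means mean inhibition of replicates at least 50% and at least half of replicates each reaching 50%; inconclusive means half or more replicates reach 50% but mean below 50%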;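 further: 0% = complete ARNT plus TACC3 wells and 100% = ARNT alone without TACC3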
# AF4-AF9 inh – MLL-AF4/AF9 protein interaction inhibition; AlphaScreen, biotin-AF4 peptide binding to FLAG-AF9; inhibition, % at 10 µM; 350,000 compounds, 0.47% hits; AID 651704;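 active means every replicate reaching a set inhibition limit, whatever the replicate mean, cut at about 25% in these data; inconclusive means mean inhibition reaches that limit but some replicates miss it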;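 further: 0% = plate neutral control median and 100% = total signal loss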
# ARNT Alpha ctr-1 – interferes with AlphaScreen signal, flagging false ARNT-TACC3 hits; shares compounds with ARNT TACC3 PPI; His-ARNT PASB-GST AlphaScreen artifact counter-screen, luminescence; AID 651705; 1,200 compounds, 50% hits; AC50, µM (top dose mostly 68 µM), for inactives: top-dose activity change, negative = signal decrease;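 active means every separate test run was called active for a drop in luminescence, with AC50 within twice the top valid dose, actives reach about 71 µM in these data; inconclusive means the separate test runs disagree in their calls; inactive means all runs inactive, including signal change in the wrong direction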
# ARNT Alpha ctr-2 – counter-screen for ARNT-TACC3 inhibitors: AlphaScreen artifacts. Dual-tagged His-ARNT PASB-GST AlphaScreen artifact counter-screen. AC50, µM. AID 720564. shares compounds with ARNT TACC3 PPI. 45 compounds, 70% hits;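 active means luminescence drop, with half-maximal potency fitted within twice the sample's top valid dose, cut at about 70 µM in these data; inactive means the rest, including signal moving the wrong way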
# Numbers without * were called inactive; i = inactive; ? = inconclusive; nt = no result shown; + = active, no number; [ ] = dose if it differs, or a comment.
SMILES,ERp5 inh,PDI inh,FN deposit inh,FGF22 binding,ARNT TACC3 PPI,AF4-AF9 inh,ARNT Alpha ctr-1,others
CCOC(=O)c1cnc(-n2[nH]c(C)cc2=O)[nH]c1=O,-2,0,-5,0,70*,4,13µM*,
c1ccc(-c2nnc(-c3ccccn3)nc2N2CCN(c3ccncc3)CC2)cc1,nt,nt,nt,nt,nt,nt,2.1µM*,
CN(C)CCCNc1cc(O)c2ncccc2c1,0,4,1,0,64*,76*,6.2µM*,
COc1ccc(NC(=O)N[C@@H]2CC[C@H](CCn3cc(-c4ccccn4)nn3)O[C@H]2CO)cc1,-4,nt,-11,0,59*,-1,50µM*,
c1ccc(-c2nc(-c3ccncc3)n[nH]2)nc1,nt,5,6,0,70*,-1,23µM*,ARNT Alpha ctr-2=5.1*
CC1CCN(S(=O)(=O)c2ccc(C(=O)Nc3nnc(C4CC4)o3)cc2)CC1,-15,-7,0,0,43,3,nt,ARNT Alpha ctr-2=>136
O=S(=O)(N[C@@H]1CC[C@H](CCn2cc(-c3ccccn3)nn2)O[C@@H]1CO)c1cccc(Cl)c1,0,nt,0,0,66*,1,31µM*,
CN1C(=O)c2cc(NC(=O)c3cccc(F)c3)ccc2OC[C@@H]2O[C@H](CC(=O)O)CC[C@@H]21,nt,nt,-9,0,-2,nt,nt,
C[C@@H]1CN([C@@H](C)CO)C(=O)c2cc(NC(=O)Nc3cccc4ccccc34)ccc2O[C@H]1CN(C)S(=O)(=O)c1ccc(Cl)cc1,8,nt,nt,0,-6,0,nt,
O=C(NN=C(c1ccccc1)c1ccccn1)c1ccccc1,-5,6,2,0,57*,1,-21%,
COc1cccc(C#Cc2cnc3c(c2)C(=O)N([C@@H](C)CO)C[C@H](C)[C@H](CN(C)C(C)=O)O3)c1,4,nt,10,0,21,-3,nt,
COc1ccc(NC(=O)N[C@H]2CC[C@@H](CCNS(=O)(=O)c3ccccc3F)O[C@@H]2CO)cc1,0,nt,-7,0,0,2,nt,
CC1CN(Cc2ccc(O)c3ncccc23)CC(C)O1 (stereo not given),nt,nt,nt,nt,nt,nt,4.7µM*,
O=S(=O)(N[C@H]1CC[C@H](CCn2cc(C3CC3)nn2)O[C@H]1CO)c1ccc(F)cc1,-1,nt,nt,0,-5,-2,nt,
O=C(COC(=O)C1CCC(=O)N1)Nc1ccc(Oc2ccccc2)cc1 (stereo not given),-2,-1,-5,1,-3,-1,nt,
Oc1cc(NCc2ccc(F)cc2)cc2cccnc12,4,-3,15,0,60*,2,30µM*,
CC1CC(C)CN(S(=O)(=O)c2ccc(C(=O)Nc3nnc(C4=COCCO4)o3)cc2)C1 (stereo not given),nt,nt,nt,nt,nt,nt,nt,ARNT Alpha ctr-2=>136
COc1ccc(OC)c(NC(=O)COC(=O)Cn2nnc(-c3ccccc3)n2)c1,2,-13,-5,0,+,7,1%,
C[C@@H]1CCCCO[C@H](CN(C)S(=O)(=O)c2ccc(Cl)cc2)[C@@H](C)CN([C@@H](C)CO)C(=O)c2cc(NC(=O)NC3CCCCC3)ccc2O1,5,nt,nt,0,-4,2,nt,
c1ccc(-c2nnc(-c3ccccn3)nc2N2CCC(N3CCOCC3)CC2)cc1,nt,nt,nt,nt,nt,nt,0.92µM*,
Cc1cc(C)c(S(=O)(=O)N2CCCC2=O)c(C)c1N(C)S(C)(=O)=O,2,-4,12,0,9.2*,1,-5%,
CCC(=O)NC(C)c1cc(Cl)c2cccnc2c1O (stereo not given),-3,2,9,0,61*,-19,43µM*,
Cc1ccc(-c2cnc3c(c2)C(=O)N([C@H](C)CO)C[C@@H](C)[C@H](CN(C)C(=O)c2ccccc2)O3)cc1,3,nt,-17,1,3,1,nt,
CN(Cc1cnc2nc(N)nc(N)c2n1)c1ccc(C(=O)NC(CCC(=O)O)C(=O)O)cc1 (stereo not given),9,-2,-7,0,15*,-4,-23%,
FC(F)(F)c1cc(-c2nn[nH]n2)cc(C(F)(F)F)c1,nt,nt,nt,nt,nt,nt,nt,ARNT Alpha ctr-2=i
SMILES,ERp5 inh,PDI inh,FN deposit inh,FGF22 binding,ARNT TACC3 PPI,AF4-AF9 inh,ARNT Alpha ctr-1,others
Cc1nc2ccccc2n1CC(=O)c1ccc(O)c(O)c1,-4,-3,-10,-1,57*,-14,1%,
O=C(c1ccccn1)N1CC2(C1)[C@@H](c1ccccc1)[C@@H](CO)N2C(=O)C1CC1,1,nt,-9,0,nt,2,nt,
Brc1ccc(-c2csc(N3CCC(c4ccccc4)C3)n2)cc1 (stereo not given),nt,-4,-7,nt,9,nt,nt,
O=C1[C@H](Cc2ccc(C(F)(F)F)cc2)CCn2cc(nn2)COC[C@@H]2CCCCN2C(=O)[C@H](Cc2ccc(C(F)(F)F)cc2)CCn2cc(nn2)COC[C@@H]2CCCCN12,nt,nt,-16,nt,nt,nt,nt,
COc1ccc2c3c(n(C)c2c1)[C@H](CO)N(Cc1cccnc1)CC31CN(C(=O)NC(C)C)C1,4,nt,nt,0,nt,2,nt,
CC(NC(=O)C(c1ccccc1)c1ccccc1)C(=O)O (stereo not given),5,-3,nt,0,-3,-9,nt,
CCn1c(/C=C/c2ccc(F)cc2)nc2ccccc2c1=O,2,-4,2,0,-6,4,nt,
CC(=O)N1CN(Cc2ccccn2)Cc2c1sc1c2CCCC1,nt,5,nt,nt,71*,nt,-15%,
O=C(NC[C@H]1[C@@H](c2ccccc2)[C@@H](CO)N1Cc1ccccn1)C1CC1,1,nt,nt,0,48*,-2,-12%[42 µM],
Nc1ccc(C(=O)Nc2ccc3c(O)cc(S(=O)(=O)O)cc3c2)cc1,2,7,9,0,69*,2,-34%,
NS(=O)(=O)c1ccc(CCNC(=O)c2ccc3c(c2)OCO3)cc1,-1,-4,-4,0,41*,-1,5%,
C[C@@H]1CN([C@@H](C)CO)C(=O)c2cccc(NS(=O)(=O)c3ccc(F)cc3)c2O[C@H]1CN(C)S(=O)(=O)c1cn(C)cn1,-1,nt,nt,0,-10,-10,nt,
Oc1ccc(/C=N/Nc2ccc(Cl)nn2)c(O)c1O,0,3,-2,0,55*,0,4.5µM*,
O=C(COC(=O)c1ccc([N+](=O)[O-])o1)NCc1ccccc1,-1,7,-5,1,20*,3,-8%,
C#CCOc1ccc(OC)cc1C(c1c(C)[nH][nH]c1=O)c1c(C)[nH][nH]c1=O,nt,-22,nt,nt,37*,nt,2%,
Cc1cccc(S(=O)(=O)N2C[C@@H]3[C@H](c4ccccc42)[C@@H](CO)N3C(=O)CC2CC2)c1,-1,nt,nt,0,-4,0,nt,
CC(C)C(=O)NC(c1cccc([N+](=O)[O-])c1)c1ccc2cccnc2c1O (stereo not given),1,-5,8,0,63*,?,17µM*,
